Measured values from ChEMBL document CHEMBL3286200, “Design and green synthesis of 2-(diarylalkyl)aminobenzothiazole derivatives and their dual activities as angiotensin converting enzyme inhibitors and calcium channel blockers” (Eur J Med Chem, 2014).
Active and inactive are the calls of the source. No cut-off for these calls is given here.

Legend:
Rattus norvegicus [1] = species: Rattus norvegicus; assay: (§1) Inhibition of voltage-dependent calcium channel in Sprague-Dawley rat thoracic aorta assessed as inhibition of CaCl2-induced contraction by isometric force transducer; format: tissue-based
Outline: (§2)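 Rat aortic rings held at 37 °C in 25 mL oxygenated KHB in an organ bath, under 1 g resting tension, equilibrated about 30 min. Isometric tension recorded by force transducer. Initial contraction with phenylephrine 1 mM, buffer changed every 15 min. After preincubation with test agent, a cumulative calcium concentration-response curve (10^-3 to 10^-1 M) was recorded.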

[2] = molecular target: T1, Angiotensin-converting enzyme (Oryctolagus cuniculus, UniProt P12822); assay: Inhibition of rabbit lung ACE assessed as inhibition of hippuryl-histidyl-leucine substrate hydrolysis pretreated for 10 mins followed by addition of 5 mM HHL substrate for 30 mins measured as hippuric acid release
T1 sequence (P12822 whole entry): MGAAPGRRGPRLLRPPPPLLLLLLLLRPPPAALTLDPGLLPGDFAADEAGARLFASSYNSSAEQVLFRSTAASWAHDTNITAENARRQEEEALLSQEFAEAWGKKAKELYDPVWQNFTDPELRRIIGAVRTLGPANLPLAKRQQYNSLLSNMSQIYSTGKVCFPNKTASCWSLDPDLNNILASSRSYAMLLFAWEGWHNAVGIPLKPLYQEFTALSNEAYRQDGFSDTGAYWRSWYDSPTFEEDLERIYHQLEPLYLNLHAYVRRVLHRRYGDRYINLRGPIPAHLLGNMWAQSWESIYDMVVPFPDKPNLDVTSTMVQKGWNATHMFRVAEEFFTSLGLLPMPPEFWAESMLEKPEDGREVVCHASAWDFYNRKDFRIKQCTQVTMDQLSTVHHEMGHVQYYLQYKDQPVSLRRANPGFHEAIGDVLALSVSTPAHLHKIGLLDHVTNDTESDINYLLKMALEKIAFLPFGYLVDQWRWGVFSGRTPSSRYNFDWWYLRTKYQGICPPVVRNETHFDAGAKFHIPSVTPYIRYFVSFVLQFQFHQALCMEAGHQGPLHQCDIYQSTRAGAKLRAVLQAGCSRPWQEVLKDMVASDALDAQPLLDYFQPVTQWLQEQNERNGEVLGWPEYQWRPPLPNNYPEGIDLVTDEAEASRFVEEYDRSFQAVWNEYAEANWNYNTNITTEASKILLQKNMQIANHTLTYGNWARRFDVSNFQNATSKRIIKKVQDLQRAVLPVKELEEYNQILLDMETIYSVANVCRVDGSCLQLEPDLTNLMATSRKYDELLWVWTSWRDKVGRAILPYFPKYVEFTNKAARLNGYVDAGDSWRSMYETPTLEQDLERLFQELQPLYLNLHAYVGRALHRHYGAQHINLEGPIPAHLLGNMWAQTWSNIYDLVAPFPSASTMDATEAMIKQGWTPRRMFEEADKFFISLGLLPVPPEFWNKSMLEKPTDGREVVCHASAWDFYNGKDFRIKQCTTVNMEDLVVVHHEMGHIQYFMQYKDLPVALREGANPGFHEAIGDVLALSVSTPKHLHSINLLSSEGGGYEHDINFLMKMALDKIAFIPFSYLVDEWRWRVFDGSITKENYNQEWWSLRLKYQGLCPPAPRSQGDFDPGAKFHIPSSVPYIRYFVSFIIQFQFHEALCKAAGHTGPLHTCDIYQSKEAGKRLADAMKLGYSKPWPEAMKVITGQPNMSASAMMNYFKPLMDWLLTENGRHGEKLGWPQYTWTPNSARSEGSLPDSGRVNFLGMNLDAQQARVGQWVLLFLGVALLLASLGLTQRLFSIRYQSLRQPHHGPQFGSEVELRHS
Outline: (§3)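 Reaction started with […] of 5 mM HHL; released hippuric acid read as yellow colour at 410 nm. Inhibition% = 100 − (T/C)×100; IC50 from percentage-inhibition versus concentration curves.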

Rattus norvegicus [3] = species: Rattus norvegicus; assay: Inhibition of voltage-dependent calcium channel in Sprague-Dawley rat thoracic aorta assessed as inhibition of CaCl2-induced contraction at […] by isometric force transducer; format: tissue-based
Outline: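 Isolated rat aortic rings hung on steel hooks in a water-jacketed organ bath of oxygenated KHB at 37 °C. Resting tension 1 g, equilibration about 30 min. Rings precontracted with […], with buffer changed every 15 min. Tissue preincubated with test agent, then cumulative calcium concentration–response curve (10^-3 to 10^-1 M) recorded as isometric tension.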

[4] = as §1; format: tissue-based; outline: as §2
[5] = molecular target: T2, Angiotensin-converting enzyme (Oryctolagus cuniculus) (UniProt P12822); assay: Inhibition of rabbit lung ACE assessed as inhibition of hippuryl-histidyl-leucine substrate hydrolysis at 1 uM pretreated for 10 mins followed by addition of 5 mM HHL substrate for 30 mins measured as hippuric acid release; outline: as §3
T2 sequence (whole entry): T1 sequence (P12822 whole entry)

Structure (SMILES) | inhibition (Rattus norvegicus [1]) | also measured
Oc1ccc2ccccc2c1C(Nc1nc2ccccc2s1)c1cccc(Oc2ccccc2)c1 (stereo not given) | Dose-dependent effect | 
Oc1ccc2ccccc2c1C(Nc1nc2ccc(Cl)cc2s1)c1ccc(Br)cc1 (stereo not given) | Dose-dependent effect | 
CC(c1ccccc1)C(Nc1nc2ccccc2s1)c1c(O)ccc2ccccc12 (stereo not given) | Dose-dependent effect | 
Cc1ccc(C(Nc2nc3c(Cl)cccc3s2)c2c(O)ccc3ccccc23)cc1 (stereo not given) | Dose-dependent effect | 
Oc1ccc2ccccc2c1C(Nc1nc2c(Cl)cccc2s1)c1cccc(Oc2ccccc2)c1 (stereo not given) | Dose-dependent effect | 
N#Cc1ccc(C(Nc2nc3ccccc3s2)c2c(O)ccc3ccccc23)cc1 (stereo not given) | Dose-dependent effect | 
Cc1ccc(C(Nc2nc3ccccc3s2)c2c(O)ccc3ccccc23)cc1 (stereo not given) | Dose-dependent effect | 
COc1cc(C(Nc2nc3c(Cl)cccc3s2)c2c(O)ccc3ccccc23)cc(OC)c1OC (stereo not given) | Dose-dependent effect | 
Oc1ccc2ccccc2c1C(Nc1nc2ccc(Cl)cc2s1)c1ccccc1 (stereo not given) | Dose-dependent effect | 
Oc1ccc2ccccc2c1C(Nc1nc2ccccc2s1)c1ccc(C(F)(F)F)cc1 (stereo not given) | Dose-dependent effect | 
O=C(/C=C/c1ccc(O)c(O)c1)c1ccc(O)cc1O [BUTEIN] |  | IC50 [2]: 730000 nM
COc1cc(C(Nc2nc3ccccc3s2)c2c(O)ccc3ccccc23)cc(OC)c1OC (stereo not given) | Dose-dependent effect | 
Oc1ccc2ccccc2c1C(Nc1nc2ccccc2s1)c1ccc(Cl)cc1 (stereo not given) | Dose-dependent effect | 
Oc1ccc2ccccc2c1C(Nc1nc2ccccc2s1)c1ccc(Cl)c(Cl)c1 (stereo not given) | Dose-dependent effect | 
Oc1ccc2ccccc2c1C(Nc1nc2ccccc2s1)c1cccc(Cl)c1 (stereo not given) | Dose-dependent effect | 
Oc1ccc2ccccc2c1C(Nc1nc2ccccc2s1)c1ccc(Cl)cc1Cl (stereo not given) | Dose-dependent effect | 
COc1ccc(C(Nc2nc3ccccc3s2)c2c(O)ccc3ccccc23)c(OC)c1 (stereo not given) | Dose-dependent effect | 
Cc1ccc(C(Nc2nc3ccc(Cl)cc3s2)c2c(O)ccc3ccccc23)cc1 (stereo not given) | Dose-dependent effect | 
CN(C)c1ccc(C(Nc2nc3ccccc3s2)c2c(O)ccc3ccccc23)cc1 (stereo not given) | Dose-dependent effect | 
COc1ccc(C(Nc2nc3ccccc3s2)c2c(O)ccc3ccccc23)cc1OC (stereo not given) | Dose-dependent effect | 
COC(=O)C1=C(C)NC(C)=C(C(=O)OC)C1c1ccccc1[N+](=O)[O-] |  | inhibition (Rattus norvegicus [3]): Active
Oc1ccc2ccccc2c1C(Nc1nc2ccccc2s1)c1ccc(F)c(F)c1 (stereo not given) | Dose-dependent effect | 

Structure (SMILES) | inhibition (Rattus norvegicus [1]) | also measured
Oc1ccc2ccccc2c1C(Nc1nc2c(Cl)cccc2s1)c1ccc(Cl)cc1Cl (stereo not given) | Dose-dependent effect | 
Oc1ccc2ccccc2c1C(Nc1nc2ccccc2s1)c1ccccc1Cl (stereo not given) | Dose-dependent effect | 
Oc1ccc2ccccc2c1C(Nc1nc2ccc(Cl)cc2s1)c1ccc(Cl)c(Cl)c1 (stereo not given) | Dose-dependent effect | 
COc1ccc(C(Nc2nc3ccccc3s2)c2c(O)ccc3ccccc23)cc1 (stereo not given) | Dose-dependent effect | IC50 [4]: 3000 nM; inhibition [5]: 61.8%; IC50 [2]: 837 nM
Oc1ccc2ccccc2c1C(Nc1nc2ccccc2s1)c1ccc(F)cc1 (stereo not given) | Dose-dependent effect | 
Oc1ccc2ccccc2c1C(Nc1nc2ccccc2s1)c1cccc(Cl)c1Cl (stereo not given) | Dose-dependent effect | 
Oc1ccc2ccccc2c1C(Nc1nc2ccccc2s1)c1cccc(Br)c1 (stereo not given) | Dose-dependent effect | 
Oc1ccc2ccccc2c1C(Nc1nc2c(Cl)cccc2s1)c1cccc(Cl)c1 (stereo not given) | Dose-dependent effect | 
Oc1ccc2ccccc2c1C(Nc1nc2ccccc2s1)c1ccc2ccccc2c1 (stereo not given) | Dose-dependent effect | 
Oc1ccc2ccccc2c1C(Nc1nc2c(Cl)cccc2s1)c1ccc(Br)cc1 (stereo not given) | Dose-dependent effect | 
CN(C)c1ccc(C(Nc2nc3c(Cl)cccc3s2)c2c(O)ccc3ccccc23)cc1 (stereo not given) | Dose-dependent effect | 
Oc1ccc2ccccc2c1C(Nc1nc2c(Cl)cccc2s1)c1ccccc1 (stereo not given) | Dose-dependent effect | 
Oc1ccc2ccccc2c1C(Nc1nc2c(Cl)cccc2s1)c1ccc2ccccc2c1 (stereo not given) | Dose-dependent effect | 
Oc1ccc2ccccc2c1C(Nc1nc2ccccc2s1)c1ccccc1 (stereo not given) | Dose-dependent effect | 
CC(C)c1ccc(C(Nc2nc3ccccc3s2)c2c(O)ccc3ccccc23)cc1 (stereo not given) | Dose-dependent effect | 
Oc1ccc2ccccc2c1C(Nc1nc2ccccc2s1)c1cccc(F)c1 (stereo not given) | Dose-dependent effect | 
Oc1ccc2ccccc2c1C(Nc1nc2ccccc2s1)c1ccc(Br)cc1 (stereo not given) | Dose-dependent effect | 
Oc1ccc2ccccc2c1C(Nc1nc2c(Cl)cccc2s1)c1ccc(Cl)c(Cl)c1 (stereo not given) | Dose-dependent effect | 
Oc1ccc2ccccc2c1C(Nc1nc2c(Cl)cccc2s1)c1ccc(F)cc1 (stereo not given) | Dose-dependent effect | 
Cc1cccc2sc(NC(c3ccc(Cl)c(Cl)c3)c3c(O)ccc4ccccc34)nc12 (stereo not given) | Dose-dependent effect | 
Oc1ccc2ccccc2c1C(Nc1nc2ccccc2s1)c1cc(F)ccc1Br (stereo not given) | Dose-dependent effect | 
COc1ccc(C(Nc2nc3c(Cl)cccc3s2)c2c(O)ccc3ccccc23)cc1 (stereo not given) | Dose-dependent effect | IC50 [4]: 50000 nM; inhibition [5]: 80.1%; IC50 [2]: 607 nM
